# Calls of active or inactive are those of the source.
# Legend:
# [1] = molecular target: Transient receptor potential cation channel subfamily V member 1 (Homo sapiens, UniProt Q8NER1); experiment: Antagonist activity at human recombinant TRPV1 receptor assessed as inhibition of capsaicin-induced calcium uptake by FLIPR assay; assay type: functional
# Summary of the method: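 Whole-cell fluorescence imaging assay (FLIPR II) of the rise in intracellular Ca2+ on capsaicin addition. Inhibition by the test compound is quantified.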
# [2] = Aqueous solubility of the compound in sodium phosphate buffer at pH 7.4; assay type: physicochemical
# Summary of the method: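 Solubility measured in 0.1 M sodium phosphate buffer.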
# [3] = Intrinsic clearance in human liver microsomes assessed per mg of protein; assay type: ADME, Microsome; details: read-out: CLH
# [4] = Clearance in rat hepatocytes assessed as per 10^6 cells; assay type: ADME, cell-based, Hepatocyte; details: read-out: CLH
# Rattus norvegicus [5] = experiment: Analgesic activity against carrageenan-induced thermal hyperalgesia in Sprague-Dawley rat assessed as paw withdrawal latency at 100 umol/kg, po after 30 mins after 3 hrs; assay type: functional
# Summary of the method: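 Male Sprague-Dawley rats (125-200 g), groups of 7. Under isoflurane, 100 µl of 1% carrageenan is injected subcutaneously into the plantar left hind paw, and testing is done 3 h later. After 30 min acclimation on a 30 °C glass surface, radiant heat is focused on the affected paw. Withdrawal latency is the mean of two trials about 5 min apart, with a 20 s cut-off. Naïve rats serve as controls. Single oral dose.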
# [6] = Half life in iv dosed Sprague-Dawley rat; assay type: ADME, organism-based; details: in vivo
# [7] = molecular target: Transient receptor potential cation channel subfamily V member 1 (Rattus norvegicus) (UniProt O35433); experiment: Binding affinity to rat TRPV1 at 1 uM
# Sequence of Transient receptor potential cation channel subfamily V member 1 (Rattus norvegicus) (O35433 whole entry): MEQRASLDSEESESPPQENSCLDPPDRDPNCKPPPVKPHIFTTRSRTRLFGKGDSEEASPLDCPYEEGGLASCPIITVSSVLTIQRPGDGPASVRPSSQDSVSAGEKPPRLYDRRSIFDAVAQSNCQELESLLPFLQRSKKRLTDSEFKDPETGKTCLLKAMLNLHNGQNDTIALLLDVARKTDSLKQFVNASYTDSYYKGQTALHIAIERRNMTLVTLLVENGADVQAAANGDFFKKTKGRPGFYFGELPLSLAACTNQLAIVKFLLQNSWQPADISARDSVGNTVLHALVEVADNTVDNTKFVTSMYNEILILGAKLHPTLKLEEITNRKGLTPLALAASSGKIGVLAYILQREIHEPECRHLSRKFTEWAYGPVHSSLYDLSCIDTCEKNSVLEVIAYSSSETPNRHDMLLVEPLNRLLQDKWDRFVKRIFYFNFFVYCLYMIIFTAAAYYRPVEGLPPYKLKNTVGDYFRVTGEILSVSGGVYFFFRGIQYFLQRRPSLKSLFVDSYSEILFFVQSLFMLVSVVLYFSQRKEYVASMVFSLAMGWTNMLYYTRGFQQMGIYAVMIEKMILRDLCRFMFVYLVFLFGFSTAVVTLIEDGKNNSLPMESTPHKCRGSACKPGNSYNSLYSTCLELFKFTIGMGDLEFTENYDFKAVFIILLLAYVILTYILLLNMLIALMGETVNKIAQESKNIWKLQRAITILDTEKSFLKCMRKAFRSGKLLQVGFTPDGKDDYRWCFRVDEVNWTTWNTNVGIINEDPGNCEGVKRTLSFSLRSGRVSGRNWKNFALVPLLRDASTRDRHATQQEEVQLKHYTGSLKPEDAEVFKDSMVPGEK
# [8] = Oral bioavailability in Sprague-Dawley rat; assay type: ADME, organism-based; details: in vivo
# Rattus norvegicus [9] = experiment: Analgesic activity against capsaicin-induced thermal hyperalgesia in Sprague-Dawley rat assessed as paw withdrawal latency at 90 umol/kg, po after 30 mins; assay type: functional
# Summary of the method: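 Male Sprague-Dawley rats (125-200 g), groups of 7, acclimatized at least 3 days and tested in the light phase. Capsaicin 10 μg/5 μL is injected intradermally into the plantar left hind paw of restrained rats. Heat hyperalgesia is read 30 min later as radiant-heat paw withdrawal latency on a 30 °C glass surface: two trials about 5 min apart, averaged, 20 s cut-off. Naïve rats serve as controls. Single oral dose.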
# Rattus norvegicus [10] = experiment: Toxicity in Sprague-Dawley rat assessed as effect on body temperature at 100 umol/kg, po; assay type: organism-based; details: in vivo
# Sequence of Transient receptor potential cation channel subfamily V member 1 (Q8NER1 whole entry): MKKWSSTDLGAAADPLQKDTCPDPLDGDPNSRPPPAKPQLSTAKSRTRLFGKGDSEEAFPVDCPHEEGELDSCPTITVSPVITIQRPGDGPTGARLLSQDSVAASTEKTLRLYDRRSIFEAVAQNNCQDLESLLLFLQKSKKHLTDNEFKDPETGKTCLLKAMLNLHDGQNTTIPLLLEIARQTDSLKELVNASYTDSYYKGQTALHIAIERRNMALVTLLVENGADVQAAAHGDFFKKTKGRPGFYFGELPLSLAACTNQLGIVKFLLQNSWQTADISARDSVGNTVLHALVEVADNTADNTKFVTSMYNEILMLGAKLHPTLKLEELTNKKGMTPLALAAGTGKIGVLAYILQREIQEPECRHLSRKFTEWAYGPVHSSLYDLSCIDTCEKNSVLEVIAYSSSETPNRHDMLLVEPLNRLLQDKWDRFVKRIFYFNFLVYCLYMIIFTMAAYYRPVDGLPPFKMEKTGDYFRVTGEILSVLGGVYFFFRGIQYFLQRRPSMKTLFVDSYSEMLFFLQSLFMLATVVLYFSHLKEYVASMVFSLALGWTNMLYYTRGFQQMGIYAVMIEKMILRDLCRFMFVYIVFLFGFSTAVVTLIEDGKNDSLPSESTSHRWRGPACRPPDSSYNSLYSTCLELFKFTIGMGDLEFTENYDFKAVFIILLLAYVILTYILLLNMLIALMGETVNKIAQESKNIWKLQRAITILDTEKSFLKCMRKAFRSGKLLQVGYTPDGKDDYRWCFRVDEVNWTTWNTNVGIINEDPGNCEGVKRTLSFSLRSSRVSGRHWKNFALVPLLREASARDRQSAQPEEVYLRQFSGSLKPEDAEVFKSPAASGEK
SMILES,IC50 [1],solubility [2],other results
O=C(Nc1ccc2sc(CO)nc2c1)c1ccc(OCC(F)(F)F)nc1,41 nM,9 µM,
O=C(Nc1ccc2sc(CO)nc2c1)C1CCC(C(F)(F)F)CC1 (stereo not drawn),> 10000 nM,77 µM,
Cn1nc(C(F)(F)F)cc1C(=O)Nc1ccc2sc(CO)nc2c1,157 nM,14 µM,microsomal CLint [3]: 9 µL/min/mg
CC(O)c1nc2cc(NC(=O)c3ccc(C(C)(C)C)cc3)ccc2s1 (racemic),223 nM,,
CC(=O)NCc1nc2cc(NC(=O)c3ccc(C(C)(C)C)cc3)ccc2s1,2410 nM,,
Cc1nc2cc(NC(=O)c3ccc(C(C)(C)C)cc3)ccc2s1,27 nM,2.2 µM,
O=S(=O)(Nc1ccc(C(F)(F)F)cc1)c1ccc2sc(CO)nc2c1,5570 nM,,
CC(C)(C)Oc1cccc(C(=O)Nc2ccc3sc(CO)nc3c2)c1,1070 nM,181 µM,
Cc1cc(OC(C)C)ccc1C(=O)Nc1ccc2sc(CO)nc2c1,,9 µM,hepatocyte CLint [4]: 12 µL/min/1e6 cells
CC(C)(C)c1ccc(CNc2ccc3sc(CO)nc3c2)cc1,833 nM,,
CC(C)(C)c1ccc(C(=O)Nc2ccc3sc(CNS(C)(=O)=O)nc3c2)cc1,708 nM,,
O=S(=O)(Nc1ccc2sc(CO)nc2c1)c1ccc(Br)cc1,> 10000 nM,,
Cc1ccc(-c2cc(C(F)(F)F)nn2-c2ccc(S(N)(=O)=O)cc2)cc1 [CELECOXIB],,,Activity (Rattus norvegicus [5]): 35%

# Now from value to compound, other results behind:
IC50 [1],solubility [2],SMILES,other results
,4 µM,O=C(Nc1ccc2sc(CO)nc2c1)c1ccc(N2CCCCC2)nc1,
33.4 nM,38 µM,CC(C)Oc1ccc(C(=O)Nc2ccc3sc(CO)nc3c2)cc1,microsomal CLint [3]: 12 µL/min/mg; hepatocyte CLint [4]: 57 µL/min/1e6 cells
26.5 nM,5 µM,O=C(Nc1ccc2sc(CO)nc2c1)c1ccc(Br)cc1,hepatocyte CLint [4]: 54 µL/min/1e6 cells
> 10000 nM,5160 µM,CCN(CC)Cc1ccc(C(=O)Nc2ccc3sc(CO)nc3c2)cc1,
85.9 nM,7 µM,Cc1cc(Cl)ccc1C(=O)Nc1ccc2sc(CO)nc2c1,hepatocyte CLint [4]: 17 µL/min/1e6 cells
1610 nM,,Cc1ccc(CCNC(=O)c2ccc3sc(CO)nc3c2)cc1,
987 nM,,CC(C)(C)c1ccc(C(=O)Nc2ccc3sc(CN)nc3c2)cc1,
489 nM,37 µM,CCOCc1ccc(C(=O)Nc2ccc3sc(CO)nc3c2)cc1,microsomal CLint [3]: 24 µL/min/mg
9.8 nM,64 µM,CC(C)(C)Oc1ccc(C(=O)Nc2ccc3sc(CO)nc3c2)cc1,microsomal CLint [3]: 19 µL/min/mg
175 nM,25 µM,C#Cc1ccc(C(=O)Nc2ccc3sc(CO)nc3c2)cc1,
11.9 nM,,O=C(Nc1ccc2sc(CO)nc2c1)c1ccc(C(F)(F)F)cc1,
3.7 nM,6 µM,CC(C)(C)c1ccc(C(=O)Nc2ccc3sc(CO)nc3c2)cc1,microsomal CLint [3]: 57 µL/min/mg
> 10000 nM,419 µM,O=C(Nc1ccc2sc(CO)nc2c1)c1ccc(CN2CCOCC2)cc1,microsomal CLint [3]: 13 µL/min/mg
68.2 nM,3 µM,O=C(Nc1ccc2sc(CO)nc2c1)c1ccc(Cl)cc1,microsomal CLint [3]: 14 µL/min/mg; hepatocyte CLint [4]: 66 µL/min/1e6 cells
,61 µM,O=C(Nc1ccc2sc(CO)nc2c1)c1ccc(C(F)(F)F)nc1,microsomal CLint [3]: 13 µL/min/mg
52.2 nM,11 µM,CC(C)(C)OCc1ccc(C(=O)Nc2ccc3sc(CO)nc3c2)cc1,
> 10000 nM,,CC(C)(C)c1ccc(NC(=O)c2ccc3sc(CO)nc3c2)cc1,
52.3 nM,10 µM,Cc1cc(Br)ccc1C(=O)Nc1ccc2sc(CO)nc2c1,half-life [6]: 2.4 h; hepatocyte CLint [4]: 24 µL/min/1e6 cells; Activity [7]: Active; bioavailability [8]: 53%; Activity (Rattus norvegicus [9]): 72%; Activity (Rattus norvegicus [5]): 35%; Activity (Rattus norvegicus [10]): Non-toxic

# Reference: ChEMBL document CHEMBL2086386, “Potent and orally efficacious benzothiazole amides as TRPV1 antagonists” (Bioorg Med Chem Lett, 2012)
